Assay results: ChEMBL document CHEMBL1145439, “Fluorine-18-labeled benzamide analogues for imaging the sigma2 receptor status of solid tumors with positron emission tomography” (J Med Chem, 2007)

Tests used:
Heart [1] = assay: Biodistribution in heart of mouse EMT6 tumor bearing BALB/c mouse at 10 to 20 uCi after 5 mins; assay type: ADME, organism-based; details: in vivo
Outline: (§1)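 EMT-6 cells (5×10^5 in 100 µL PBS) implanted s.c. in scapular region of female Balb/c mice (~2 months, 17-22 g); studied 7-10 days later at ~0.2 cm3 tumor. 18F tracer 10-20 µCi in 100-150 µL saline via tail vein; ≥4 mice per time point; tissue removed at sacrifice, weighed, gamma-counted; %ID/g calculated.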

Blood [2] = assay: Biodistribution in blood of mouse EMT6 tumor bearing BALB/c mouse at 10 to 20 uCi after 60 mins; assay type: ADME, organism-based; details: in vivo, 1 h; outline: as §1
Adipose tissue [3] = assay: Biodistribution in fat of mouse EMT6 tumor bearing BALB/c mouse at 10 to 20 uCi after 120 mins; assay type: ADME, organism-based; details: in vivo, 2 h; outline: as §1
Blood [4] = assay: Biodistribution in blood of mouse EMT6 tumor bearing BALB/c mouse at 10 to 20 uCi after 30 mins; assay type: ADME, organism-based; details: in vivo, 0.5 h; outline: as §1
Kidney [5] = assay: Biodistribution in kidney of mouse EMT6 tumor bearing BALB/c mouse at 10 to 20 uCi after 30 mins; assay type: ADME, organism-based; details: in vivo, 0.5 h; outline: as §1
Lung [6] = assay: Biodistribution in lung of mouse EMT6 tumor bearing BALB/c mouse at 10 to 20 uCi after 5 mins; assay type: ADME, organism-based; details: in vivo; outline: as §1
Adipose tissue [7] = assay: Biodistribution in fat of mouse EMT6 tumor bearing BALB/c mouse at 10 to 20 uCi after 30 mins; assay type: ADME, organism-based; details: in vivo, 0.5 h; outline: as §1
Liver [8] = assay: Biodistribution in liver of mouse EMT6 tumor bearing BALB/c mouse at 10 to 20 uCi after 120 mins; assay type: ADME, organism-based; details: in vivo, 2 h; outline: as §1
Liver [9] = assay: Biodistribution in liver of mouse EMT6 tumor bearing BALB/c mouse at 10 to 20 uCi after 5 mins; assay type: ADME, organism-based; details: in vivo; outline: as §1
[10] = Tumor to fat ratio of the drug in mouse EMT6 tumor bearing BALB/c mouse at 10 to 20 uCi after 2 hrs; assay type: ADME
Outline: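 Tumor-bearing female Balb/c mice (EMT-6 s.c. allograft, ~0.2 cm3) given 10-20 µCi 18F tracer in saline i.v. via tail vein; ≥4 per group; killed 120 min later. Tissues weighed and gamma-counted; ratio = tumor %ID/g divided by that organ's %ID/g.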

Blood [11] = assay: Biodistribution in blood of mouse EMT6 tumor bearing BALB/c mouse at 10 to 20 uCi after 5 mins; assay type: ADME, organism-based; details: in vivo; outline: as §1
Bone [12] = assay: Biodistribution in bone of mouse EMT6 tumor bearing BALB/c mouse at 10 to 20 uCi after 60 mins; assay type: ADME, organism-based, Bone element; details: in vivo, 1 h; outline: as §1
EMT6 [13] = assay: Biodistribution in tumor of EMT6 tumor bearing BALB/c mouse 10 to 20 uCi after 30 mins; assay type: ADME, organism-based; details: emt6, 0.5 h; outline: as §1
Kidney [14] = assay: Biodistribution in kidney of mouse EMT6 tumor bearing BALB/c mouse at 10 to 20 uCi after 5 mins; assay type: ADME, organism-based; details: in vivo; outline: as §1
EMT6 [15] = assay: Biodistribution in tumor of mouse EMT6 tumor bearing BALB/c mouse at 10 to 20 uCi after 5 mins; assay type: ADME, organism-based; details: emt6, 5 min; outline: as §1
Heart [16] = assay: Biodistribution in heart of mouse EMT6 tumor bearing BALB/c mouse at 10 to 20 uCi after 30 mins; assay type: ADME, organism-based; details: in vivo, 0.5 h; outline: as §1
Muscle tissue [17] = assay: Biodistribution in muscle of mouse EMT6 tumor bearing BALB/c mouse at 10 to 20 uCi after 120 mins; assay type: ADME, organism-based; details: in vivo, 2 h; outline: as §1
Bone [18] = assay: Biodistribution in bone of mouse EMT6 tumor bearing BALB/c mouse at 10 to 20 uCi after 30 mins; assay type: ADME, organism-based, Bone element; details: in vivo, 0.5 h; outline: as §1
Blood [19] = assay: Biodistribution in blood of mouse EMT6 tumor bearing BALB/c mouse at 10 to 20 uCi after 120 mins; assay type: ADME, organism-based; details: in vivo, 2 h; outline: as §1
Heart [20] = assay: Biodistribution in heart of EMT6 tumor bearing BALB/c mouse at 10 to 20 uCi after 120 mins; assay type: ADME, organism-based; details: in vivo, 2 h; outline: as §1
EMT6 [21] = assay: Biodistribution in tumor of mouse EMT6 tumor bearing BALB/c mouse at 10 to 20 uCi after 60 mins; assay type: ADME, organism-based; details: emt6, 1 h; outline: as §1
Lung [22] = assay: Biodistribution in lung of mouse EMT6 tumor bearing BALB/c mouse at 10 to 20 uCi after 120 mins; assay type: ADME, organism-based; details: in vivo, 2 h; outline: as §1
Brain [23] = assay: Biodistribution in brain of EMT6 tumor bearing BALB/c mouse at 10 to 20 uCi after 60 mins; assay type: ADME, organism-based; details: in vivo, 1 h; outline: as §1
Brain [24] = assay: Biodistribution in brain of mouse EMT6 tumor bearing BALB/c mouse at 10 to 20 uCi after 120 mins; assay type: ADME, organism-based; details: in vivo, 2 h; outline: as §1
Liver [25] = assay: Biodistribution in liver of mouse EMT6 tumor bearing BALB/c mouse at 10 to 20 uCi after 30 mins; assay type: ADME, organism-based; details: in vivo, 0.5 h; outline: as §1
Muscle tissue [26] = assay: Biodistribution in muscle of EMT6 tumor bearing BALB/c mouse at 10 to 20 uCi after 5 mins; assay type: ADME, organism-based; details: in vivo; outline: as §1
Brain [27] = assay: Biodistribution in brain of EMT6 tumor bearing BALB/c mouse at 10 to 20 uCi after 5 mins; assay type: ADME, organism-based; details: in vivo; outline: as §1
Muscle tissue [28] = assay: Biodistribution in muscle of mouse EMT6 tumor bearing BALB/c mouse at 10 to 20 uCi after 60 mins; assay type: ADME, organism-based; details: in vivo, 1 h; outline: as §1
Adipose tissue [29] = assay: Biodistribution in fat of mouse EMT6 tumor bearing BALB/c mouse at 10 to 20 uCi after 60 mins; assay type: ADME, organism-based; details: in vivo, 1 h; outline: as §1
Muscle tissue [30] = assay: Biodistribution in muscle of mouse EMT6 tumor bearing BALB/c mouse at 10 to 20 uCi after 30 mins; assay type: ADME, organism-based; details: in vivo, 0.5 h; outline: as §1
Bone [31] = assay: Biodistribution in bone of mouse EMT6 tumor bearing BALB/c mouse at 10 to 20 uCi after 5 mins; assay type: ADME, organism-based, Bone element; details: in vivo; outline: as §1
EMT6 [32] = assay: Biodistribution in tumor of mouse EMT6 tumor bearing BALB/c mouse at 10 to 20 uCi after 120 mins; assay type: ADME, organism-based; details: emt6, 2 h; outline: as §1
Liver [33] = assay: Biodistribution in liver of mouse EMT6 tumor bearing BALB/c mouse at 10 to 20 uCi after 60 mins; assay type: ADME, organism-based; details: in vivo, 1 h; outline: as §1
Bone [34] = assay: Biodistribution in bone of mouse EMT6 tumor bearing BALB/c mouse at 10 to 20 uCi after 120 mins; assay type: ADME, organism-based, Bone element; details: in vivo, 2 h; outline: as §1
Lung [35] = assay: Biodistribution in lung of mouse EMT6 tumor bearing BALB/c mouse at 10 to 20 uCi after 60 mins; assay type: ADME, organism-based; details: in vivo, 1 h; outline: as §1
Kidney [36] = assay: Biodistribution in kidney of mouse EMT6 tumor bearing BALB/c mouse at 10 to 20 uCi after 120 mins; assay type: ADME, organism-based; details: in vivo, 2 h; outline: as §1
Lung [37] = assay: Biodistribution in lung of mouse EMT6 tumor bearing BALB/c mouse at 10 to 20 uCi after 30 mins; assay type: ADME, organism-based; details: in vivo, 0.5 h; outline: as §1
Adipose tissue [38] = assay: Biodistribution in fat of mouse EMT6 tumor bearing BALB/c mouse at 10 to 20 uCi after 5 mins; assay type: ADME, organism-based; details: in vivo; outline: as §1
Heart [39] = assay: Biodistribution in heart of mouse EMT6 tumor bearing BALB/c mouse at 10 to 20 uCi after 60 mins; assay type: ADME, organism-based; details: in vivo, 1 h; outline: as §1
Brain [40] = assay: Biodistribution in brain of EMT6 tumor bearing BALB/c mouse at 10 to 20 uCi after 30 mins; assay type: ADME, organism-based; details: in vivo, 0.5 h; outline: as §1
Kidney [41] = assay: Biodistribution in kidney of mouse EMT6 tumor bearing BALB/c mouse at 10 to 20 uCi after 60 mins; assay type: ADME, organism-based; details: in vivo, 1 h; outline: as §1
[42] = target: Sigma non-opioid intracellular receptor 1 (Cavia porcellus, UniProt Q60492); assay: Displacement of [3H](+)-pentazocine from sigma 1 receptor in guinea pig brain membrane after 90 mins; assay type: cell membranes
Sigma non-opioid intracellular receptor 1, sequence (Q60492 whole entry): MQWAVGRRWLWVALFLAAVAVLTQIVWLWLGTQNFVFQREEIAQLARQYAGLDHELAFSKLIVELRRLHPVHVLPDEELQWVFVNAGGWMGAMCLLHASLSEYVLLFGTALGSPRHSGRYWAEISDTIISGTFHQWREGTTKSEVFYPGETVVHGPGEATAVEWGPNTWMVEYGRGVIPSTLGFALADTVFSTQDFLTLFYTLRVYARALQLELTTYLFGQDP
Outline: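 Guinea pig brain membranes (~300 µg protein) with ~5 nM [3H](+)-pentazocine, 90 min at room temperature; nonspecific binding with 10 µM haloperidol; stopped with ice-cold Tris/NaCl buffer, filtered, scintillation counted. IC50 by nonlinear regression, one-site fit; Ki by Cheng-Prusoff, mean ± SEM.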

[43] = Selectivity for rat liver sigma 2 receptor over guinea pig brain sigma 1 receptor
[44] = Displacement of [3H]DTG from sigma 2 receptor in rat liver membrane after 120 mins; assay type: cell membranes
Outline: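 Rat liver membranes (~300 µg protein) incubated with ~5 nM [3H]DTG plus 1 µM (+)-pentazocine to mask σ1 sites, 120 min at room temperature; 10 µM haloperidol defines nonspecific binding; filtration and scintillation counting. One-site nonlinear regression IC50, converted to Ki by Cheng-Prusoff; mean ± SEM.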

## COc1cc2c(cc1OC)CN(CCCCNC(=O)c1cc(Br)ccc1OCC[18F])CC2
Heart [1]
  Drug uptake: 3.74 % ID/g
Blood [2]
  Drug uptake: 1.69 % ID/g
Adipose tissue [3]
  Drug uptake: 0.15 % ID/g
Blood [4]
  Drug uptake: 2.81 % ID/g
Kidney [5]
  Drug uptake: 17.55 % ID/g
Lung [6]
  Drug uptake: 12.08 % ID/g
Adipose tissue [7]
  Drug uptake: 0.96 % ID/g
Liver [8]
  Drug uptake: 2.3 % ID/g
Liver [9]
  Drug uptake: 32.6 % ID/g
[10]
  Ratio: 6
Blood [11]
  Drug uptake: 3.57 % ID/g
Bone [12]
  Drug uptake: 1.12 % ID/g
EMT6 [13]
  Drug uptake: 2.59 % ID/g
Kidney [14]
  Drug uptake: 42.94 % ID/g
EMT6 [15]
  Drug uptake: 3.28 % ID/g
Heart [16]
  Drug uptake: 1.55 % ID/g
Muscle tissue [17]
  Drug uptake: 0.28 % ID/g
Bone [18]
  Drug uptake: 1.17 % ID/g
Blood [19]
  Drug uptake: 0.52 % ID/g
Heart [20]
  Drug uptake: 0.4 % ID/g
EMT6 [21]
  Drug uptake: 2.09 % ID/g
Lung [22]
  Drug uptake: 0.51 % ID/g
Brain [23]
  Drug uptake: 0.32 % ID/g
Brain [24]
  Drug uptake: 0.2 % ID/g
Liver [25]
  Drug uptake: 13.12 % ID/g
Muscle tissue [26]
  Drug uptake: 1.95 % ID/g
Brain [27]
  Drug uptake: 1.09 % ID/g
Muscle tissue [28]
  Drug uptake: 0.58 % ID/g
Adipose tissue [29]
  Drug uptake: 0.38 % ID/g
Muscle tissue [30]
  Drug uptake: 0.98 % ID/g
Bone [31]
  Drug uptake: 2.9 % ID/g
EMT6 [32]
  Drug uptake: 0.96 % ID/g
Liver [33]
  Drug uptake: 5.69 % ID/g
Bone [34]
  Drug uptake: 1.28 % ID/g
Lung [35]
  Drug uptake: 1.6 % ID/g
Kidney [36]
  Drug uptake: 1.12 % ID/g
Lung [37]
  Drug uptake: 3.08 % ID/g
Adipose tissue [38]
  Drug uptake: 2.85 % ID/g
Heart [39]
  Drug uptake: 1.04 % ID/g
Brain [40]
  Drug uptake: 0.4 % ID/g
Kidney [41]
  Drug uptake: 6.92 % ID/g

## COc1cc2c(cc1OC)CN(CCCCNC(=O)c1cc(Br)cc(OC)c1OCCF)CC2
[42]
  Ki: 15.3 µM
[43]
  Ratio Ki: 40
[44]
  Ki: 0.386 µM
